Data on 16 compounds can be found in ChEMBL document CHEMBL1139418, “Synthesis and SAR of novel parenteral anti-pseudomonal cephalosporins: discovery of FR264205” (Bioorg Med Chem Lett, 2008).

The test system of series [1] is Pseudomonas aeruginosa. The series is described as follows: Antipseudomonal activity against Pseudomonas aeruginosa class A TEM beta-lactamase-induced clinical isolate FP2056 by CLSI method. The format is functional.
The test system of series [2] is Pseudomonas aeruginosa. Nature of the series: Outer-membrane permeability assessed as ratio of MIC for Pseudomonas aeruginosa in absence of DEAE-dextran to MIC for Pseudomonas aeruginosa in presence of DEAE-dextran. The format is functional. The essentials: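 MIC per CLSI method, measured for each strain with and without the outer-membrane permeabilizer DEAE-dextran. Permeability index is the ratio of MIC without additive to MIC with additive.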

Series [3] has as its system Pseudomonas aeruginosa. Nature of the series: Antipseudomonal activity against Pseudomonas aeruginosa class C AmpC(1d) beta-lactamase-induced clinical isolate FP1380 by CLSI method. In kind it is functional. The following applies: 24 h.
For series [4], the system named is Pseudomonas aeruginosa. The series is described as follows: Antipseudomonal activity against Pseudomonas aeruginosa clinical isolates by CLSI method. The format is functional.
A further series deals with Mus musculus. Nature of the series: Induction of convulsion in intracerebroventricular dosed mouse. In kind it is organism-based. The following applies: in vivo, icv_or_intrathecal.
Setting [5] is: Pseudomonas aeruginosa, read-out: MIC50.

Molecules are shown by their SMILES. In brackets after ≈: the same amount, converted by molar mass.

As a reminder, the MIC is the lowest concentration that inhibits growth of the organism. High values mean weaker potency, low ones greater potency. The term MIC50 denotes an inhibitory concentration at the 50% level, which refers to growth in some studies and to a panel of isolates in others. For the compound `CC(C)(O/N=C(\C(=O)N[C@@H]1C(=O)N2C(C(=O)[O-])=C(C[n+]3ccc(CCN)cc3)CS[C@H]12)c1nsc(N)n1)C(=O)O`, the results for the MIC with Pseudomonas aeruginosa [1] and in the series with Pseudomonas aeruginosa [3] were 1 µg/mL (≈ 1.69 µM) and 4 µg/mL (≈ 6.77 µM), respectively. The Ratio in the series on Pseudomonas aeruginosa [2] is on record as 8. The MIC50 in the series with Pseudomonas aeruginosa [4] (setting [5]) is 1 µg/mL (≈ 1.69 µM).
`Cn1c(N)cc[n+]1CC1=C(C(=O)[O-])N2C(=O)[C@@H](NC(=O)/C(=N\OC(C)(C)C(=O)O)c3nsc(N)n3)[C@H]2SC1`: the minimum inhibitory concentration (MIC) is 1 µg/mL (≈ 1.77 µM) in the series on Pseudomonas aeruginosa [1] and 32 µg/mL (≈ 56.6 µM) with Pseudomonas aeruginosa [3]. Further, the MIC50 with Pseudomonas aeruginosa [4] (setting [5]) was 1 µg/mL (≈ 1.77 µM).
On to `CC(C)(O/N=C(\C(=O)N[C@@H]1C(=O)N2C(C(=O)[O-])=C(C[n+]3ccccc3)CS[C@H]12)c1nsc(N)n1)C(=O)O`, for which the MIC was determined as 1 µg/mL (≈ 1.83 µM) with Pseudomonas aeruginosa [1] and 32 µg/mL (≈ 58.4 µM) in the series with Pseudomonas aeruginosa [3]. Besides, in the series on Pseudomonas aeruginosa [4] (setting [5]), the MIC50 worked out at 2 µg/mL (≈ 3.65 µM).
For the compound `CO/N=C(/C(=O)N[C@@H]1C(=O)N2C(C(=O)[O-])=C(C[n+]3ccn4ncccc43)CS[C@H]12)c1nsc(N)n1`, the MIC is 2 µg/mL (≈ 3.88 µM) against Pseudomonas aeruginosa [1] and 32 µg/mL (≈ 62.1 µM) with Pseudomonas aeruginosa [3]. The compound further yielded an ED50 in the series with Mus musculus of 230 µg. In the series with Pseudomonas aeruginosa [4] (setting [5]), the MIC50 was 2 µg/mL (≈ 3.88 µM).
As for `Cn1c(N)c(CN)c[n+]1CC1=C(C(=O)[O-])N2C(=O)[C@@H](NC(=O)/C(=N\OC(C)(C)C(=O)O)c3nsc(N)n3)[C@H]2SC1`, the MIC in the series with Pseudomonas aeruginosa [1] came to 0.5 µg/mL (≈ 0.841 µM); with Pseudomonas aeruginosa [3], 8 µg/mL (≈ 13.5 µM). In addition, in the series with Mus musculus, the ED50 came out at 39.3 µg. In the series with Pseudomonas aeruginosa [4] (setting [5]), the MIC50 amounted to 0.5 µg/mL (≈ 0.841 µM).
For the compound `CC(C)(O/N=C(\C(=O)N[C@@H]1C(=O)N2C(C(=O)[O-])=C(C[n+]3cccc(N)c3)CS[C@H]12)c1nsc(N)n1)C(=O)O`, the MIC in the series with Pseudomonas aeruginosa [1] was determined as 1 µg/mL (≈ 1.78 µM); in the series with Pseudomonas aeruginosa [3] it was 32 µg/mL (≈ 56.9 µM). The Ratio in the series with Pseudomonas aeruginosa [2] was 32. In the series with Pseudomonas aeruginosa [4] (setting [5]), the MIC50 was 1 µg/mL (≈ 1.78 µM).
Take `CC(C)(O/N=C(\C(=O)N[C@@H]1C(=O)N2C(C(=O)[O-])=C(C[n+]3cccc(NC(=N)N)c3)CS[C@H]12)c1nsc(N)n1)C(=O)O`: the MIC in the series on Pseudomonas aeruginosa [1] worked out at 1 µg/mL (≈ 1.65 µM); against Pseudomonas aeruginosa [3] it was 8 µg/mL (≈ 13.2 µM). Moreover, the Ratio in the series with Pseudomonas aeruginosa [2] is 16. Further, the MIC50 with Pseudomonas aeruginosa [4] (setting [5]) was found to be 1 µg/mL (≈ 1.65 µM).
For the compound `CC(C)(O/N=C(\C(=O)N[C@@H]1C(=O)N2C(C(=O)O)=C(C[n+]3ccc4n3CCN4)CS[C@H]12)c1nsc(N)n1)C(=O)O.O=S(=O)([O-])O`, the MIC with Pseudomonas aeruginosa [1] came out at 1 µg/mL; in the series with Pseudomonas aeruginosa [3] it was 16 µg/mL. Also, the MIC50 in the series with Pseudomonas aeruginosa [4] (setting [5]) was determined as 1 µg/mL.
Regarding `CC(C)(O/N=C(\C(=O)N[C@@H]1C(=O)N2C(C(=O)[O-])=C(C[n+]3ccc(N)n3CCO)CS[C@H]12)c1nsc(N)n1)C(=O)O.Cl`, the MIC with Pseudomonas aeruginosa [1] amounted to 1 µg/mL; with Pseudomonas aeruginosa [3], 16 µg/mL. Moreover, the ED50 in the series with Mus musculus came to 46.9 µg. Moreover, the Ratio with Pseudomonas aeruginosa [2] turned out to be 64. Besides, the MIC50 in the series with Pseudomonas aeruginosa [4] (setting [5]) was found to be 1 µg/mL.
`Cn1c(N)c(/C=C/CN)c[n+]1CC1=C(C(=O)[O-])N2C(=O)[C@@H](NC(=O)/C(=N\OC(C)(C)C(=O)O)c3nsc(N)n3)[C@H]2SC1`: the MIC was found to be 1 µg/mL (≈ 1.61 µM) against Pseudomonas aeruginosa [1] and 2 µg/mL (≈ 3.22 µM) in the series with Pseudomonas aeruginosa [3]. For the same compound, the ED50 with Mus musculus was 122 µg. In the series with Pseudomonas aeruginosa [4] (setting [5]), the MIC50 stood at 0.5 µg/mL (≈ 0.806 µM).
The matching figures for `CC(C)(O/N=C(\C(=O)N[C@@H]1C(=O)N2C(C(=O)[O-])=C(C[n+]3ccccc3)CS[C@H]12)c1csc(N)n1)C(=O)O` [CEFTAZIDIME]: 2 µg/mL (≈ 3.66 µM), 128 µg/mL (≈ 234 µM), 71 µg and 2 µg/mL (≈ 3.66 µM).
As for `CC(C)(O/N=C(\C(=O)N[C@@H]1C(=O)N2C(C(=O)[O-])=C(C[n+]3ccc(N)n3CCCF)CS[C@H]12)c1nsc(N)n1)C(=O)O`, the MIC against Pseudomonas aeruginosa [1] is 1 µg/mL (≈ 1.63 µM); against Pseudomonas aeruginosa [3] it was 8 µg/mL (≈ 13.1 µM). The MIC50 in the series on Pseudomonas aeruginosa [4] (setting [5]) worked out at 1 µg/mL (≈ 1.63 µM).
Turning to `Cn1c(N)c(NC(=O)CN)c[n+]1CC1=C(C(=O)[O-])N2C(=O)[C@@H](NC(=O)/C(=N\OC(C)(C)C(=O)O)c3nsc(N)n3)[C@H]2SC1`, the MIC in the series on Pseudomonas aeruginosa [1] was 0.5 µg/mL (≈ 0.784 µM); against Pseudomonas aeruginosa [3], 2 µg/mL (≈ 3.14 µM). Also, the ED50 in the series on Mus musculus is greater than 200 µg. Further, in the series on Pseudomonas aeruginosa [4] (setting [5]), the MIC50 was 0.5 µg/mL (≈ 0.784 µM).
On to `CC(C)(O/N=C(\C(=O)N[C@@H]1C(=O)N2C(C(=O)O)=C(C[n+]3ccc4n3CCCN4)CS[C@H]12)c1nsc(N)n1)C(=O)O.O=S(=O)([O-])O`, for which the MIC in the series on Pseudomonas aeruginosa [1] was 1 µg/mL; with Pseudomonas aeruginosa [3], 4 µg/mL. In addition, the MIC50 in the series on Pseudomonas aeruginosa [4] (setting [5]) is 1 µg/mL.
Take `Cn1c(N)c(NC(=O)NCCN)c[n+]1CC1=C(C(=O)O)N2C(=O)[C@@H](NC(=O)/C(=N\OC(C)(C)C(=O)[O-])c3nsc(N)n3)[C@H]2SC1` [CEFTOLOZANE]: the MIC was determined as 0.5 µg/mL (≈ 0.75 µM) against Pseudomonas aeruginosa [1] and 2 µg/mL (≈ 3 µM) with Pseudomonas aeruginosa [3]. The ED50 with Mus musculus was found to be 428 µg. For the same compound, the MIC50 in the series with Pseudomonas aeruginosa [4] (setting [5]) was determined as 0.5 µg/mL (≈ 0.75 µM).
As for `Cn1c(N)c(CNC(=N)N)c[n+]1CC1=C(C(=O)[O-])N2C(=O)[C@@H](NC(=O)/C(=N\OC(C)(C)C(=O)O)c3nsc(N)n3)[C@H]2SC1`, the results for the MIC in the series on Pseudomonas aeruginosa [1] and against Pseudomonas aeruginosa [3] were 0.5 µg/mL (≈ 0.785 µM) and 1 µg/mL (≈ 1.57 µM), respectively. Moreover, the ED50 in the series with Mus musculus is 4.69 µg. In addition, the MIC50 against Pseudomonas aeruginosa [4] and in the series on Pseudomonas aeruginosa [4] (setting [5]) was 0.5 µg/mL (≈ 0.785 µM) each time.
